Here are results for 16 molecules from ChEMBL document CHEMBL1772968, “Comparing micellar, hemolytic, and antibacterial properties of di- and tricarboxyl dendritic amphiphiles” (Bioorg Med Chem, 2011).

The test system of series [1] is Staphylococcus aureus. As to the kind of experiment: Antibacterial activity against Staphylococcus aureus by broth microdilution method. It is filed as functional. For orientation: Dilution methods test growth across graded concentrations, often in twofold steps.
In series [2] the test system is Staphylococcus aureus. The series is described as follows: Antibacterial activity against methicillin-resistant Staphylococcus aureus by broth microdilution method. The series is classed as functional.
Series [3] deals with Staphylococcus aureus. As to the kind of experiment: Antibacterial activity against methicillin-resistant Staphylococcus aureus 523000 by broth microdilution method. The series is classed as functional. In short, it runs like this:
(§1)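 MIC (defined as MIC99) determined by broth microdilution in 0.1-strength brain heart infusion broth. Cultures were diluted in growth medium to an inoculum of about 10^5 CFU/mL. Stocks of the amphiphiles were made in aqueous triethanolamine (5% w/v). Vancomycin stock was 500 mg/L in sterile water. Measurements were done in duplicate. Lines 1-6 are recent patient MRSA isolates.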

Series [4] deals with Staphylococcus aureus. The series is described as follows: Antibacterial activity against methicillin-resistant Staphylococcus aureus 522870 by broth microdilution method. It is filed as functional. In short, it runs like this: as §1
Series [5] concerns Staphylococcus aureus. The series is described as follows: Antibacterial activity against methicillin-resistant Staphylococcus aureus 36361 by broth microdilution method. The series is classed as functional. The method, boiled down:
as §1

For series [6], the system named is Staphylococcus aureus. As to the kind of experiment: Antibacterial activity against methicillin-resistant Staphylococcus aureus 53016 by broth microdilution method. The series is classed as functional. The method, boiled down:
as §1

The subject of series [7] is Staphylococcus aureus. The series is described as follows: Antibacterial activity against methicillin-resistant Staphylococcus aureus ATCC 43330 by broth microdilution method. The series is classed as functional. The method, boiled down: as §1
The subject of series [8] is Staphylococcus aureus. The series is described as follows: Antibacterial activity against methicillin-resistant Staphylococcus aureus 34380 by broth microdilution method. The series is classed as functional. In short, it runs like this:
as §1

Series [9] in a line: Cytotoxicity in sheep RBC assessed as hemolysis after 15 mins by microplate reader. It is filed as cell-based, Ovis aries. To be noted: erythrocyte, 0.25 h. In short, it runs like this:
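Washed defibrinated sheep red cells (1.1 × 10^7 cells/mL) in PBS pH 7.4, or in full-strength BHIB, were mixed 1:1 with compound diluted from 5% triethanolamine stock. Incubation was 15 min at 37 °C, then cells were pelleted at 5000g for 20 min. Supernatant A540 was read against 0.1% Triton X-100 (complete lysis). EC10 was the lowest concentration giving 10% lysis, in duplicate.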

Series [10] concerns Staphylococcus aureus. The series is described as follows: Antibacterial activity against Staphylococcus aureus ATCC 6358 by broth microdilution method. It is filed as functional. The method, boiled down:
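Log-phase cultures diluted and tested by broth microdilution in 0.1-strength brain heart infusion broth at about 10^5 CFU/mL inoculum. Amphiphile stocks were 12,500 µg/mL in 5% w/v aqueous triethanolamine. MIC was taken as MIC99 and run in duplicate.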

Series [11] in a line: Critical micelle concentration of the compound in full-strength brain heart infusion broth by dye-covered glass-bead release. The note with it: pH 7.4.
The test system of series [12] is Staphylococcus aureus. As to the kind of experiment: Antibacterial activity against methicillin-resistant Staphylococcus aureus 34864 by broth microdilution method. It is filed as functional. The method, boiled down:
as §1

≈ marks a conversion by molar mass, not a printed value. Bounds are passed on as bounds.

By MIC is commonly meant the lowest concentration found to suppress growth. Higher therefore signals a less susceptible organism. Regarding `CCCCCCCCCCCC(=O)O` [DODECANOATE], the MIC in [1] is 250 mg/L (≈ 1250 µM); in [2] it was > 250 mg/L.

By EC10 is commonly meant the point of the concentration-response curve where the effect stands at 10%. Turning to `CCCCCCCCCCCCCCCCCCCCCCC(=O)NC(CCC(=O)O)(CCC(=O)O)CCC(=O)O`, the minimal inhibitory concentration (MIC) in [3] is 14 mg/L (≈ 24 µM); in series [4], 14 mg/L (≈ 24 µM); in series [5], 14 mg/L (≈ 24 µM); in series [6], 7 mg/L (≈ 12 µM); in series [7] it was 4.5 mg/L (≈ 7.71 µM); in [8], 7 mg/L (≈ 12 µM). Besides, the MIC in [10] amounted to 54 mg/L (≈ 92.5 µM); in [12] it was 7 mg/L (≈ 12 µM). For the same molecule, the EC10 in [9] turned out to be 31 mg/L. Moreover, in series [11], the CMC amounted to 18 µg/mL.

`CCCCCCCCCCCCCC(=O)O` [MYRISTIC ACID]: the MIC in series [1] and in series [2] was 250 mg/L (≈ 1090 µM) each time.

Regarding `CCCCCCCCCCCCCCCC(=O)O` [PALMITIC ACID], the MIC was > 250 mg/L in series [1] and 250 mg/L (≈ 975 µM) in series [2].

As for `CCCCCCCCCCCCCCCCCCCCCCCOC(=O)NC(CCC(=O)O)(CCC(=O)O)CCC(=O)O`, the MIC turned out to be 7 mg/L (≈ 11.4 µM) in series [3]; 11 mg/L (≈ 17.9 µM) in series [4]; 14 mg/L (≈ 22.8 µM) in [5]; 3.6 mg/L (≈ 5.86 µM) in [6]; 4.5 mg/L (≈ 7.33 µM) in series [7]; 5.3 mg/L (≈ 8.63 µM) in series [8]. The MIC in series [10] was 23 mg/L (≈ 37.5 µM); in series [12] it was 3.6 mg/L (≈ 5.86 µM). Also, the EC10 in series [9] was found to be 63 mg/L. In addition, in [11], the CMC was determined as 18 µg/mL.

As to `CCCCCCCCCC(=O)O` [DECANOIC ACID], the figures for the MIC in series [1] and in series [2] were 250 mg/L (≈ 1450 µM) and > 250 mg/L, respectively.

With `CCCCCCCCCCCCCCCCCCCCCCC(=O)NC(C)(CCC(=O)O)CCC(=O)O`, the MIC in series [3] was found to be 3.6 mg/L (≈ 6.85 µM); in [4] it was 3.6 mg/L (≈ 6.85 µM); in [5], 3.6 mg/L (≈ 6.85 µM); in series [6] it was 3.6 mg/L (≈ 6.85 µM); in series [7], 1.7 mg/L (≈ 3.23 µM); in series [8], 3.6 mg/L (≈ 6.85 µM). For the same molecule, the MIC in series [10] stood at 2.2 mg/L (≈ 4.18 µM); in [12], 3.6 mg/L (≈ 6.85 µM). For the same molecule, in [9], the EC10 was 7.8 mg/L. Further, the CMC in [11] is 9 µg/mL.

Consider `CCCCCCCCCCCCCCCCCCCCC(=O)NC(C)(CCC(=O)O)CCC(=O)O`, for which the MIC in series [3] was 3.6 mg/L (≈ 7.23 µM); in series [4], 5.3 mg/L (≈ 10.6 µM); in series [5], 3.6 mg/L (≈ 7.23 µM); in series [6], 3.6 mg/L (≈ 7.23 µM); in series [7], 2.2 mg/L (≈ 4.42 µM); in series [8], 3.6 mg/L (≈ 7.23 µM). Moreover, the MIC was determined as 2.2 mg/L (≈ 4.42 µM) in series [10] and 3.6 mg/L (≈ 7.23 µM) in [12]. In [9], the EC10 came out at 7.8 mg/L. In [11], this molecule showed a CMC of 9 µg/mL.

With `CCCCCCCCCCCCCCCCCCCCCOC(=O)NC(CCC(=O)O)(CCC(=O)O)CCC(=O)O`, the MIC in series [3] is 7 mg/L (≈ 11.9 µM); in [4] it was 7 mg/L (≈ 11.9 µM); in series [5], 14 mg/L (≈ 23.9 µM); in series [6], 7 mg/L (≈ 11.9 µM); in series [7], 4.5 mg/L (≈ 7.68 µM); in series [8] it was 5.3 mg/L (≈ 9.05 µM). The MIC in series [10] was 27 mg/L (≈ 46.1 µM); in series [12], 7 mg/L (≈ 11.9 µM). Also, the EC10 in series [9] came to 31 mg/L. For the same molecule, the CMC in series [11] turned out to be 18 µg/mL.

Consider `CCCCCCCCCCCCCCCCCCCCCOC(=O)NC(C)(CCC(=O)O)CCC(=O)O`, for which the MIC is 3.4 mg/L (≈ 6.44 µM) in series [3]; 2.2 mg/L (≈ 4.17 µM) in [5]; 3.4 mg/L (≈ 6.44 µM) in series [6]; 2.2 mg/L (≈ 4.17 µM) in series [7]; 4.5 mg/L (≈ 8.53 µM) in series [8]; 3.4 mg/L (≈ 6.44 µM) in series [10]. 4.5 mg/L (≈ 8.53 µM) was the least that counted as inhibitory in series [12] (MIC). In addition, the EC10 in series [9] worked out at 16 mg/L. In addition, the CMC in series [11] stood at 9 µg/mL.

For `CCCCCCCCCCCCCCCCCCCCC(=O)NC(CCC(=O)O)(CCC(=O)O)CCC(=O)O`, the MIC in [3] turned out to be 28 mg/L (≈ 50.4 µM); in series [4] it was 57 mg/L (≈ 103 µM); in series [5], 57 mg/L (≈ 103 µM); in series [6] it was 28 mg/L (≈ 50.4 µM); in [7], 45 mg/L (≈ 81 µM); in series [8], 28 mg/L (≈ 50.4 µM). Besides, the MIC in series [10] was found to be 54 mg/L (≈ 97.2 µM); in series [12] it was 23 mg/L (≈ 41.4 µM). Further, in [9], the EC10 came out at 31 mg/L. For the same molecule, the CMC in series [11] stood at 18 µg/mL.

As to `CCCCCCCCCCCCCCCCCCCCCCCNC(=O)NC(CCC(=O)O)(CCC(=O)O)CCC(=O)O`, the MIC in series [3] is 14 mg/L (≈ 22.8 µM); in series [4], 14 mg/L (≈ 22.8 µM); in series [5], 43 mg/L (≈ 70.2 µM); in series [6], 7 mg/L (≈ 11.4 µM); in series [7] it was 6.8 mg/L (≈ 11.1 µM); in series [8], 11 mg/L (≈ 17.9 µM). Further, the MIC is 54 mg/L (≈ 88.1 µM) in [10] and 11 mg/L (≈ 17.9 µM) in [12]. For the same molecule, the EC10 in [9] was 31 mg/L.

Regarding `CN[C@H](CC(C)C)C(=O)N[C@H]1C(=O)N[C@@H](CC(N)=O)C(=O)N[C@H]2C(=O)N[C@H]3C(=O)N[C@H](C(=O)N[C@H](C(=O)O)c4cc(O)cc(O)c4-c4cc3ccc4O)[C@H](O)c3ccc(c(Cl)c3)Oc3cc2cc(c3O[C@@H]2O[C@H](CO)[C@@H](O)[C@H](O)[C@H]2O[C@H]2C[C@](C)(N)[C@H](O)[C@H](C)O2)Oc2ccc(cc2Cl)[C@H]1O` [VANCOMYCIN], the MIC in series [4] worked out at 0.25 mg/L (≈ 0.173 µM); in [5], 0.75 mg/L (≈ 0.518 µM); in series [6], 0.38 mg/L (≈ 0.262 µM); in series [7] it was 0.25 mg/L (≈ 0.173 µM); in [10] it was 0.25 mg/L (≈ 0.173 µM); in [12], 0.38 mg/L (≈ 0.262 µM).

Consider `CCCCCCCCCCCCCCCCCC(=O)O` [STEARIC ACID], for which, in series [1], the MIC is > 250 mg/L.

`CCCCCCCCCCCCCCCCCCCOC(=O)NC(C)(CCC(=O)O)CCC(=O)O`: the MIC worked out at 1.7 mg/L (≈ 3.4 µM) in [3]; 2.2 mg/L (≈ 4.4 µM) in series [5]; 2.2 mg/L (≈ 4.4 µM) in [6]; 2.2 mg/L (≈ 4.4 µM) in [7]; 2.2 mg/L (≈ 4.4 µM) in series [8]; 2.2 mg/L (≈ 4.4 µM) in series [10]. In [12], the lowest concentration to inhibit growth (MIC) was 2.2 mg/L (≈ 4.4 µM). In addition, the EC10 in series [9] turned out to be 16 mg/L. Besides, the CMC in [11] stood at 9 µg/mL.

With `CCCCCCCCCCCCCCCCCCCCCNC(=O)NC(CCC(=O)O)(CCC(=O)O)CCC(=O)O`, the MIC in series [3] came out at 7 mg/L (≈ 12 µM); in series [4], 14 mg/L (≈ 23.9 µM); in series [5] it was 28 mg/L (≈ 47.9 µM); in [6], 11 mg/L (≈ 18.8 µM); in series [7], 4.5 mg/L (≈ 7.69 µM); in series [8], 7 mg/L (≈ 12 µM). In addition, the MIC in series [10] was 54 mg/L (≈ 92.3 µM); in series [12], 11 mg/L (≈ 18.8 µM). Besides, the EC10 in [9] was 31 mg/L. In series [11], the CMC was found to be 9 µg/mL.
